A selection: hits, their analogues and other compounds. The true share with any hit is near 3%.
DNA FID counter: displaces DNA intercalator in HCV helicase counter-screen | 290,000 tested, 0.17% active | inhibition, % at 7.9 µM | DNA fluorescent intercalator displacement, fluorescence | AID 1845; in the data active = inhibition above about 37%;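 note: 0% = vehicle and 100% = reference compound; higher means more ethidium bromide displaced from hairpin DNA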
SR-BI uptake up: activators of SR-BI mediated HDL lipid uptake; AID 504775; activation, % at 12.5 µM; 320,000 tested, 0.096% active; CHO ldlA[mSR-BI] cells, DiI-HDL uptake fluorescence, 3 h; 100 = double the neutral-control signal;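 active = mean replicate activation of at least 60% and every replicate at or above 60%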;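 note: 0% = median plate neutral-control signal and 100% = twice that signal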
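Assay system: LDL receptor-deficient CHO ldlA cells overexpressing murine SR-BI / Medium: BSA-supplemented, HEPES-buffered Ham's F12, pH 7.4 / Probe or stimulus: DiI-labelled HDL at 10 µg/mL final / Timing: compound with DiI-HDL co-incubation, 3 h at 37 °C / Technique: bottom-read cell fluorescence after medium removal, ex 550/em 595 nm / Measure: HDL uptake via cellular fluorescence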
ANO1 activ: mouse TMEM16A channel activation, primary screen; Q8BHY3; HEK293 TMEM16A/YFP-H148Q/I152L, iodide quench fluorescence; stronger effect = lower value; B-score at 10 µM; 340,000 tested, 0.3% active;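 active = fluorescence-ratio B-score plate-corrected deviation score at least 3 library SD below zero, with starting fluorescence score within 5 deviations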;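 note: channel opened by trigger with iodide after compound preincubation; score built on the fluorescence ratio of max minus min over baseline; more negative score means more quench and so TMEM16A activation or potentiation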
Kir21 block: Kir2.1 (mouse) channel inhibition; 310,000 tested, 0.85% active; HEK293-Kir2.1, FluxOR thallium flux fluorescence; stronger effect = lower value; B-score at 10 µM; P35561;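 active = fluorescence ratio B-score at or below minus 3 SD of library scores, with starting-brightness B-score within 2 SD, cut at about -4.2 in these data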;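 note: channel flux triggered by added potassium and thallium sulfate stimulus; B-score of peak minus minimum fluorescence over baseline after thallium stimulus; more negative B-score means stronger Kir2.1 block with less thallium influx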
ANO1 block: inhibitors of mouse TMEM16A calcium-activated chloride channel; 310,000 tested, 1.2% active; Q8BHY3; normalized B-score (activity score, 25-100; higher = stronger inhibition) at 10 µM; HEK293 TMEM16A/YFP iodide influx fluorescence, ionomycin;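 active = ratio plate-corrected score three or more library SD toward inhibition, starting fluorescence score within five deviations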;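 note: score derived from kinetic fluorescence span divided by baseline fluorescence per well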
SR-BI DiI inh: inhibitors of mouse SR-BI mediated HDL lipid uptake; Q61009; ldlA[mSR-BI] CHO cells, DiI-HDL uptake fluorescence, 3 h; inhibition, % at 12.5 µM; 320,000 tested, 0.96% active; AID 488896;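 active = mean replicate inhibition of at least 70% and a set share of replicates each scoring 70 or more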;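 note: 0% = median of neutral control wells and 100% = median of positive control wells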
Target sequence (Q61009 whole entry, looked up): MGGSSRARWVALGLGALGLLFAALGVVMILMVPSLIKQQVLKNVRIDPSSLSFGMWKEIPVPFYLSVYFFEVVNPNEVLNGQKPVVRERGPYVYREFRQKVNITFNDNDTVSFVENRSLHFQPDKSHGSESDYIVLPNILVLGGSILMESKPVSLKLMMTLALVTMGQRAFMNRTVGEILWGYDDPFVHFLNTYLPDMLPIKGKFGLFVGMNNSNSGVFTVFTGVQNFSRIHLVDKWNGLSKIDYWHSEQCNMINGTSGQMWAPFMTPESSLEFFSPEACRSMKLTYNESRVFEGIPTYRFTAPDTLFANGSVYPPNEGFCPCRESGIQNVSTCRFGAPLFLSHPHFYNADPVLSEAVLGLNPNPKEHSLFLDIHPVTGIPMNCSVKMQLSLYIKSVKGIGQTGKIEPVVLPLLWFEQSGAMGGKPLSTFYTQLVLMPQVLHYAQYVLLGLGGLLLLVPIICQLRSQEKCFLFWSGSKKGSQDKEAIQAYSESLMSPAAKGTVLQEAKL
* = called active by the depositor.

For c1ccc(N2CCN(c3nc(NCc4ccco4)c4ccccc4n3)CC2)cc1 the results were DNA FID counter 40*, SR-BI uptake up -28, ANO1 activ inactive, Kir21 block 1.4, ANO1 block inactive and SR-BI DiI inh 28.
CC(=O)N1CCN(C(=O)c2ccc(OC3CCN(CCc4ccccc4)CC3)cc2)CC1 was read as DNA FID counter -1, SR-BI uptake up 22, ANO1 activ inactive, Kir21 block -0.92, ANO1 block inactive and SR-BI DiI inh -22.
COc1ccc(Cc2nnc(Nc3c(C)cccc3C)o2)cc1OC was read as DNA FID counter -11, SR-BI uptake up 0, ANO1 activ inactive, Kir21 block -0.79, ANO1 block inactive and SR-BI DiI inh 0.
`COc1ccc([C@@]23Oc4cc(OC)cc(OC)c4[C@]2(O)[C@H](O)[C@H](C(=O)N(C)C)[C@H]3c2ccccc2)cc1` gave SR-BI uptake up -3, ANO1 activ inactive and SR-BI DiI inh 3.
`O=C(N/N=C/c1cccc([N+](=O)[O-])c1)c1ccc(COc2ccccc2-c2ccccc2)cc1` gave DNA FID counter -2, SR-BI uptake up -74, ANO1 activ inactive, Kir21 block -0.8, ANO1 block inactive and SR-BI DiI inh 74*.
CC1CCN(CCCCOc2ccc(C(=O)c3ccccc3)cc2)CC1 was read as DNA FID counter 10, SR-BI uptake up 6, ANO1 activ inactive, Kir21 block -5.5*, ANO1 block inactive and SR-BI DiI inh -6.
COc1ccc2c(c1)N(S(=O)(=O)c1ccccc1)CCC2=O was read as DNA FID counter -6, SR-BI uptake up 25, ANO1 activ inactive, Kir21 block -6.5*, ANO1 block inactive and SR-BI DiI inh -25.
`O=C(N/N=C/c1cn(-c2cccs2)nc1-c1ccccc1)c1ccccc1O` gave DNA FID counter -5, SR-BI uptake up -86, ANO1 activ inactive, Kir21 block -1.5, ANO1 block 100* and SR-BI DiI inh 86*.
For CNC(=O)COc1coc(CN2CCN(c3ccccc3F)CC2)cc1=O the results were DNA FID counter -9, SR-BI uptake up -8, ANO1 activ inactive, Kir21 block -0.58, ANO1 block inactive and SR-BI DiI inh 8.
For c1ccc(-c2cc(NCCN3CCCCC3)c3ccccc3n2)cc1 the results were DNA FID counter 74*, SR-BI uptake up -12, ANO1 activ inactive, Kir21 block -2.2, ANO1 block inactive and SR-BI DiI inh 12.
COC(=O)c1ccc(C(=O)OC)c(NC(=O)C(C)(C)C)c1 was read as DNA FID counter 1, SR-BI uptake up 24, ANO1 activ inactive, Kir21 block -0.64, ANO1 block inactive and SR-BI DiI inh -24.
Screening Cc1n[nH]c(C)c1NC(=O)CN1CCN(S(=O)(=O)c2ccc(C(F)(F)F)cc2)CC1 returned SR-BI uptake up 20, ANO1 activ inactive and SR-BI DiI inh -20.
For Cc1ccc(NC(=O)CN2CCN(Cc3ccccc3)CC2)cc1Cl the results were ANO1 activ inactive, Kir21 block -1.9 and ANO1 block inactive.
Screening O=C(Cc1ccc(NC(=O)C2CCCN(C(=O)C3CCCC3)C2)cc1)Nc1cccc(C(=O)N2CCCC2)c1 (stereo unspecified) returned SR-BI uptake up -75 and SR-BI DiI inh 75*.
For O=C(NCc1cccnc1)c1cn(CCc2ccccc2)nn1 the results were DNA FID counter -4, SR-BI uptake up 28, ANO1 activ inactive, ANO1 block 25* and SR-BI DiI inh -28.
Screening O=[N+]([O-])c1ccc(O)c(C2=NNC(c3ccccc3F)C2)c1 (stereo unspecified) returned DNA FID counter -2, ANO1 activ inactive, Kir21 block -0.39 and ANO1 block 100*.

Screening results (PubChem)
